ChEMBL document CHEMBL2424590, “4-[18F]Fluoro-m-hydroxyphenethylguanidine: a radiopharmaceutical for quantifying regional cardiac sympathetic nerve density with positron emission tomography” (J Med Chem, 2013)

Columns and labels:
[1] = tested on: Spleen; assay: Biodistribution in Sprague-Dawley rat spleen at 20 to 120 uCi, iv after 5 mins by gamma counting analysis; assay type: ADME, organism-based; conditions: in vivo
Method in brief: (§1)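 Male and female rats (2 per sex per time point, 280–330 g) under light isoflurane given tail-vein bolus of 20–120 μCi tracer in 0.05–0.10 mL isotonic 60 mM sodium phosphate, pH 5.4. Tissues sampled at 5, 30, 60 or 120 min, weighed and gamma-counted. Decay-corrected dpm per gram normalised to injected dpm and body weight, given as %ID·kg/g.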

[2] = tested on: Rattus norvegicus; assay: Biodistribution in Sprague-Dawley rat eyeballs at 20 to 120 uCi, iv after 5 mins by gamma counting analysis; assay type: ADME, organism-based, Eyeball of camera-type eye; conditions: in vivo
Method in brief: (§2)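 Sprague-Dawley rats (280–330 g), 2 male and 2 female per time point (5, 30, 60, 120 min), under light isoflurane, received a tail-vein bolus of 20–120 μCi tracer in 0.05–0.10 mL isotonic 60 mM sodium phosphate, pH 5.4. Tissues were weighed and gamma-counted. Decay-corrected dpm/g was normalized to injected dpm per kg body weight (%ID·kg/g).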

[3] = tested on: Ovary; assay: Biodistribution in Sprague-Dawley rat ovary at 20 to 120 uCi, iv after 120 mins by gamma counting analysis; assay type: ADME, organism-based, Female gonad; conditions: in vivo, 2 h
Method in brief: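 Sprague-Dawley rats (280–330 g) under light isoflurane received a tail-vein bolus of 20–120 μCi tracer in 0.05–0.10 mL isotonic 60 mM sodium phosphate, pH 5.4. Sampling was at 5, 30, 60 or 120 min. […] were weighed and gamma-counted. Decay-corrected dpm/g was normalized to injected dpm per kg body weight (%ID·kg/g).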

[4] = Drug uptake in rhesus macaque monkey cortex 5 to 6 mCi, iv after 90 mins by PET analysis; assay type: ADME, organism-based, Macaca mulatta; conditions: in vivo, 1.5 h
[5] = tested on: Heart; assay: Biodistribution in Sprague-Dawley rat heart at 20 to 120 uCi, iv after 60 mins by gamma counting analysis; assay type: ADME, organism-based; conditions: in vivo, 1 h; method in brief: as §2
[6] = tested on: Pancreas; assay: Biodistribution in Sprague-Dawley rat pancreas at 20 to 120 uCi, iv after 30 mins by gamma counting analysis; assay type: ADME, organism-based; conditions: in vivo, 0.5 h; method in brief: as §2
[7] = tested on: Heart; assay: Biodistribution in Sprague-Dawley rat heart at 20 to 120 uCi, iv after 30 mins by gamma counting analysis; assay type: ADME, organism-based; conditions: in vivo, 0.5 h; method in brief: as §2
[8] = tested on: Adrenal; assay: Biodistribution in Sprague-Dawley rat adrenal at 20 to 120 uCi, iv after 30 mins by gamma counting analysis; assay type: ADME, organism-based, Adrenal tissue; conditions: in vivo, 0.5 h; method in brief: as §2
[9] = tested on: Rattus norvegicus; assay: Biodistribution in Sprague-Dawley rat uterus at 20 to 120 uCi, iv after 60 mins by gamma counting analysis; assay type: ADME, organism-based; conditions: in vivo, 1 h; method in brief: as §1
[10] = tested on: Muscle tissue; assay: Biodistribution in Sprague-Dawley rat muscle at 20 to 120 uCi, iv after 120 mins by gamma counting analysis; assay type: ADME, organism-based; conditions: in vivo, 2 h; method in brief: as §2
[11] = tested on: Liver; assay: Biodistribution in Sprague-Dawley rat liver at 20 to 120 uCi, iv after 30 mins by gamma counting analysis; assay type: ADME, organism-based; conditions: in vivo, 0.5 h; method in brief: as §2
[12] = tested on: Lung; assay: Biodistribution in Sprague-Dawley rat lung at 20 to 120 uCi, iv after 120 mins by gamma counting analysis; assay type: ADME, organism-based; conditions: in vivo, 2 h; method in brief: as §2
[13] = tested on: Kidney; assay: Biodistribution in Sprague-Dawley rat kidney at 20 to 120 uCi, iv after 60 mins by gamma counting analysis; assay type: ADME, organism-based; conditions: in vivo, 1 h; method in brief: as §2
[14] = tested on: Testes; assay: Biodistribution in Sprague-Dawley rat testes at 20 to 120 uCi, iv after 5 mins by gamma counting analysis; assay type: ADME, organism-based, Testis; conditions: in vivo; method in brief: as §1
[15] = tested on: Liver; assay: Biodistribution in Sprague-Dawley rat liver at 20 to 120 uCi, iv after 120 mins by gamma counting analysis; assay type: ADME, organism-based; conditions: in vivo, 2 h; method in brief: as §2
[16] = tested on: Testes; assay: Biodistribution in Sprague-Dawley rat testes at 20 to 120 uCi, iv after 60 mins by gamma counting analysis; assay type: ADME, organism-based, Testis; conditions: in vivo, 1 h; method in brief: as §1
[17] = Drug uptake in rhesus macaque monkey myocardium at 0.1 mCi after 10 to 30 mins by gamma counting analysis; assay type: ADME, Macaca mulatta; conditions: in vivo
[18] = tested on: Heart; assay: Biodistribution in Sprague-Dawley rat heart at 20 to 120 uCi, iv after 120 mins by gamma counting analysis; assay type: ADME, organism-based; conditions: in vivo, 2 h; method in brief: as §2
[19] = tested on: Pancreas; assay: Biodistribution in Sprague-Dawley rat pancreas at 20 to 120 uCi, iv after 60 mins by gamma counting analysis; assay type: ADME, organism-based; conditions: in vivo, 1 h; method in brief: as §2
[20] = tested on: Spleen; assay: Biodistribution in Sprague-Dawley rat spleen at 20 to 120 uCi, iv after 30 mins by gamma counting analysis; assay type: ADME, organism-based; conditions: in vivo, 0.5 h; method in brief: as §2
[21] = Drug uptake in rhesus macaque monkey myocardium at 0.1 mCi by compartmental modeling analysis; assay type: ADME, tissue-based, Macaca mulatta
Method in brief: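 Same monkey for all studies. Desipramine (0.010, 0.0316, 0.10 or 1.0 mg/kg; n = 1 each) in 2.0 mL saline infused i.v. over 20 min, with tracer injected 10 min after the infusion ended; 4 control studies. ROIs on myocardium and basal LV blood pool drawn on summed final four frames. Cp(t) derived from Cwb(t) × intact fraction × Cp/Cwb. Ki from compartmental modelling and Kp as Patlak slope, fitted against DMI dose to a variable-slope sigmoidal model.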

[22] = tested on: Kidney; assay: Biodistribution in Sprague-Dawley rat kidney at 20 to 120 uCi, iv after 5 mins by gamma counting analysis; assay type: ADME, organism-based; conditions: in vivo; method in brief: as §2
[23] = tested on: Brain; assay: Biodistribution in Sprague-Dawley rat brain at 20 to 120 uCi, iv after 120 mins by gamma counting analysis; assay type: ADME, organism-based; conditions: in vivo, 2 h; method in brief: as §2
[24] = tested on: Lung; assay: Biodistribution in Sprague-Dawley rat lung at 20 to 120 uCi, iv after 60 mins by gamma counting analysis; assay type: ADME, organism-based; conditions: in vivo, 1 h; method in brief: as §2
[25] = tested on: Bone; assay: Biodistribution in Sprague-Dawley rat bone at 20 to 120 uCi, iv after 30 mins by gamma counting analysis; assay type: ADME, organism-based, Bone element; conditions: in vivo, 0.5 h; method in brief: as §2
[26] = tested on: Plasma; assay: Metabolic stability in rhesus macaque monkey plasma assessed as retention time of [18F]-2-fluoro-5-(2-guanidinoethyl)phenyl hydrogen sulfate at 5 to 6 mCi, iv by RP-HPLC analysis; assay type: ADME, organism-based, Macaca mulatta; conditions: in vivo
Method in brief: (§3)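 Six venous samples (1.5–2.0 mL; typically 1, 2, 4, 10, 30, 60 min) drawn during the monkey PET scan into heparin and centrifuged 1 min at 12000 × g. Plasma deproteinised with HClO₄ (final 0.4 N), spun, neutralised with KOH to pH 7.0–7.5 and filtered twice (0.22 μm). Analysed by reverse-phase HPLC (10% EtOH in 60 mM NaH₂PO₄, pH 5.4, 1.0 mL/min) with NaI(Tl) radiodetection. Decay-corrected intact fraction per sample; T1/2 is the time at which 50% of plasma activity is metabolite.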

[27] = tested on: Brain; assay: Biodistribution in Sprague-Dawley rat brain at 20 to 120 uCi, iv after 5 mins by gamma counting analysis; assay type: ADME, organism-based; conditions: in vivo; method in brief: as §2
[28] = tested on: Pancreas; assay: Biodistribution in Sprague-Dawley rat pancreas at 20 to 120 uCi, iv after 5 mins by gamma counting analysis; assay type: ADME, organism-based; conditions: in vivo; method in brief: as §2
[29] = tested on: Spleen; assay: Biodistribution in Sprague-Dawley rat spleen at 20 to 120 uCi, iv after 120 mins by gamma counting analysis; assay type: ADME, organism-based; conditions: in vivo, 2 h; method in brief: as §2
[30] = tested on: Kidney; assay: Biodistribution in Sprague-Dawley rat kidney at 20 to 120 uCi, iv after 30 mins by gamma counting analysis; assay type: ADME, organism-based; conditions: in vivo, 0.5 h; method in brief: as §2
[31] = Half life in rhesus macaque monkey plasma at 5 to 6 mCi, iv by RP-HPLC analysis; assay type: ADME, organism-based, Macaca mulatta; method in brief: as §3
[32] = Drug uptake in rhesus macaque monkey left ventricle at 5 to 6 mCi, iv after 90 mins by PET analysis; assay type: ADME, organism-based, Macaca mulatta, Heart left ventricle; conditions: in vivo, 1.5 h
[33] = tested on: Blood; assay: Drug uptake in rhesus macaque monkey whole blood at 0.1 mCi after 10 to 85 mins by gamma counting analysis; assay type: ADME, tissue-based, Macaca mulatta
[34] = tested on: Lung; assay: Biodistribution in Sprague-Dawley rat lung at 20 to 120 uCi, iv after 30 mins by gamma counting analysis; assay type: ADME, organism-based; conditions: in vivo, 0.5 h; method in brief: as §2

## N=C(N)NCCc1ccc([18F])c(O)c1
[1]
  Drug uptake: 0.268 %IDKg/g
[2]
  Drug uptake: 0.039 %IDKg/g
[3]
  Drug uptake: 0.129 %IDKg/g
[4]
  Drug uptake: Active
[5]
  Drug uptake: 0.526 %IDKg/g
[6]
  Drug uptake: 0.145 %IDKg/g
[7]
  Drug uptake: 0.602 %IDKg/g
[8]
  Drug uptake: 0.181 %IDKg/g
[9]
  Drug uptake: 0.112 %IDKg/g
[10]
  Drug uptake: 0.015 % ID/g
[11]
  Drug uptake: 0.406 %IDKg/g
[12]
  Drug uptake: 0.036 %IDKg/g
[13]
  Drug uptake: 0.186 %IDKg/g
[14]
  Drug uptake: 0.018 %IDKg/g
[15]
  Drug uptake: 0.233 %IDKg/g
[16]
  Drug uptake: 0.008 %IDKg/g
[17]
  SUV: 1.2
[18]
  Drug uptake: 0.347 %IDKg/g
[19]
  Drug uptake: 0.172 %IDKg/g
[20]
  Drug uptake: 0.262 %IDKg/g
[21]
  Ki: 0.341 mL/min/g
[22]
  Drug uptake: 1.398 %IDKg/g
[23]
  Drug uptake: 0.001 %IDKg/g
[24]
  Drug uptake: 0.091 %IDKg/g
[25]
  Drug uptake: 0.039 %ID·kg/g
[26]
  Retention_time: 8.2 min
[27]
  Drug uptake: 0.004 %IDKg/g
[28]
  Drug uptake: 0.137 %IDKg/g
[29]
  Drug uptake: 0.235 %IDKg/g
[30]
  Drug uptake: 0.183 %IDKg/g
[31]
  half-life: 2.5 min
[32]
  Drug uptake: Active
[33]
  SUV: 3.6
[34]
  Drug uptake: 0.136 %IDKg/g
